Laboratory results: ChEMBL document CHEMBL2029242 (J Med Chem, 2012)

Key:
COLO 205 = assay: Cytotoxicity against human COLO205 cells expressing BRAF V600E mutant after 72 hrs by cell titer blue assay; type: functional, cell-based; settings: COLO 205, 72 h
In short: (§1)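 Cells were grown in ATCC-recommended media and kept overnight in 0.5% serum. They were then exposed to compound for 72 h, and Cell Titer Blue was added for 3 h. EC50 came from fluorometric concentration−response curves, run in duplicate and repeated at least once.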

Mus musculus [1] = assay: Inhibition of BRAF V600E mutant-mediated MEK phosphorylation in human COLO205 cells xenografted in athymic nude mouse at 30 mg/kg, po after 6 hrs; type: functional; settings: COLO 205, 6 h
In short: (§2)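 Mice bearing Colo-205 xenografts got one oral dose in 22% HPβCD; vehicle controls were run. Tumors were collected at time points over 24 h and lysed. pMEK and total MEK in the lysates were measured by immunoblotting and ELISA, and pMEK was normalized to total MEK.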

Cytochrome P450 2D6 = Cytochrome P450 2D6 (Homo sapiens, UniProt P10635); assay: Inhibition of human CYP2D6; type: ADME
In short: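 Pooled human liver microsomes (0.25 mg/mL) with NADPH (1 mM) and five pooled probe substrates (testosterone, diclofenac, dextromethorphan, mephenytoin, phenacetin). Test compound ran at eight concentrations, 0.31−40 μM, 20 min at 37 °C, with pooled control inhibitors in parallel. Isoform-specific metabolites were measured by LC-MS/MS.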

[2] = Intrinsic clearance in Cynomolgus monkey liver microsomes; type: ADME, Macaca fascicularis, Microsome
In short: (§3)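 Pooled liver microsomes (0.5 mg/mL) in 0.1 M phosphate pH 7.4 with 6.5 mM MgCl2 and compound at 1 μM (0.2% DMSO). NADPH (1 mM) started the reaction at 37 °C, with minus-NADPH and testosterone controls. Aliquots taken at 0, 5, 15, 30 and 60 min were quenched in acetonitrile; duplicates.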

[3] = Tmax in Sprague-Dawley rat at 10 mg/kg, po; type: ADME, organism-based; parameters: dose 10 mg/kg, route oral; settings: in vivo
In short: (§4)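 Male Sprague-Dawley rats (250–350 g, jugular-catheterized) received a single dose either iv at 1 mg/kg in 3:1 PEG400/water (n = 2) or po at 10 mg/kg in Pharmatek #6 (n = 3). Plasma was sampled at 5 min (iv only), 15 and 30 min, and 1, 2, 4, 6 and 24 h. Samples were analyzed by LC-MS/MS after acetonitrile precipitation. Parameters came from noncompartmental linear-trapezoidal analysis of individual animals.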

[4] = Half life in mouse liver microsomes; type: ADME, Microsome; in short: as §3
Liver = assay: Intrinsic clearance in mouse liver microsomes; type: ADME, Microsome
Mus musculus [5] = assay: Toxicity in athymic nude mouse xenografted with human COLO205 cells at 100 mg/kg, po bid for 14 days; type: organism-based, COLO 205; parameters: dose 100 mg/kg, route oral; settings: in vivo, 336 h
In short: (§5)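 Athymic nude mice (20–25 g) were inoculated subcutaneously in the flank with 1×10^6 Colo-205 cells. At 150–200 mm3 they were randomized (n = 10/group) to oral vehicle (22% HPβCD) or 10, 30 or 100 mg/kg BID for 14 days. Calipers were used three times weekly. Body weight and behavior were monitored, with 7–10 days of follow-up after dosing. Partial regression meant volume falling in ≥3 successive measurements, ending below baseline but still palpable.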

A-375 = assay: Cytotoxicity against human A375 cells expressing BRAF V600E mutant after 72 hrs by cell titer blue assay; type: functional, cell-based; settings: A-375, 72 h; in short: as §1
[6] = Oral bioavailability in Cynomolgus monkey at 10 mg/kg; type: ADME, organism-based, Macaca fascicularis; settings: in vivo
In short: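 Male non-naive cynomolgus monkeys (2.6–3.4 kg) and beagle dogs (10.3–11.9 kg), n = 3 each, were dosed in a crossover design with a ≥7-day washout. Doses were 10 mg/kg by nasogastric gavage and 1 mg/kg as a saphenous iv bolus, both free base in 22% HPβCD. Animals were fasted overnight until about 4 h post dose. Femoral plasma was sampled from predose to 24 h and analyzed by LC-MS/MS. Parameters came from noncompartmental analysis; mean ± SD reported.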

[7] = Cmax in beagle dog at 10 mg/kg, po; type: ADME, organism-based, Canis lupus familiaris; parameters: dose 10 mg/kg, route oral; settings: in vivo
In short: (§6)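 Single-dose PK. Rats: male Sprague−Dawley, jugular-catheterized, 1 mg/kg iv in 3:1 PEG400/water (n = 2) and 10 mg/kg po in Pharmatek #6 (n = 3). Female athymic nude mice: 100 mg/kg po in Pharmatek #6 (n = 3). Beagle dogs and male cynomolgus monkeys (n = 3): crossover, 1 mg/kg iv and 10 mg/kg po in 22% HPβCD, overnight fast. Plasma LC-MS/MS to 24 h; noncompartmental parameters, mean ± SD.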

Mus musculus [8] = assay: Toxicity in athymic nude mouse xenografted with human COLO205 cells at 10 mg/kg, po bid for 14 days measured upto 1 week post dosing; type: organism-based, COLO 205; parameters: dose 10 mg/kg, route oral; settings: in vivo; in short: as §5
Mus musculus [9] = assay: Inhibition of BRAF V600E mutant-mediated MEK phosphorylation in human COLO205 cells xenografted in athymic nude mouse at 55 mg/kg, po after 2 hrs; type: functional; settings: COLO 205, 2 h; in short: as §2
[10] = Volume of distribution in Sprague-Dawley rat at 1 mg/kg, iv and 10 mg/kg, po; type: ADME, organism-based; settings: in vivo; in short: as §4
[11] = target: Mitogen-activated protein kinase 1 (Homo sapiens, UniProt P28482); assay: Inhibition of ERK2 in human HEK293 cells after 1 hr by competition binding assay; type: cell-based
In short: (§7)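 KINOMEscan competition binding. Binding reactions ran at rt for 1 h. Unbound kinase was captured on an immobilized affinity ligand and quantified by qPCR. Each kinase was tested individually.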

[12] = target: Tyrosine-protein kinase JAK1 (Homo sapiens, UniProt P23458); assay: Inhibition of JAK1 in human HEK293 cells after 1 hr by competition binding assay; type: cell-based; in short: as §7
Hs-578T = assay: Cytotoxicity against human Hs578T cells expressing wild type BRAF after 72 hrs by cell titer blue assay; type: functional, cell-based; in short: as §1
HT-144 = assay: Cytotoxicity against human HT144 cells expressing BRAF V600E mutant after 72 hrs by cell titer blue assay; type: functional, cell-based; settings: HT-144, 72 h; in short: as §1
[13] = target: Hepatocyte growth factor receptor (Homo sapiens, UniProt P08581); assay: Inhibition of cMET in human HEK293 cells after 1 hr by competition binding assay; type: cell-based; in short: as §7
[14] = target: Phosphatidylinositol 4,5-bisphosphate 3-kinase catalytic subunit alpha isoform (Homo sapiens, UniProt P42336); assay: Inhibition of PIK3-CA in human HEK293 cells after 1 hr by competition binding assay; type: cell-based
In short: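 Unbound kinase was captured on immobilized affinity ligand and quantified by qPCR. Kd came from eleven serial 3-fold dilutions, as the mean of duplicates.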

[15] = AUC (infinity) in Sprague-Dawley rat at 10 mg/kg, po; type: ADME, organism-based; parameters: time infinity, dose 10 mg/kg, route oral; settings: plasma; in short: as §6
HCT-116 = assay: Cytotoxicity against human HCT116 cells expressing wild type BRAF after 72 hrs by cell titer blue assay; type: functional, cell-based; settings: HCT-116, 72 h; in short: as §1
[16] = AUC (infinity) in athymic nude mouse at 100 mg/kg, po; type: ADME, organism-based; parameters: time infinity, dose 100 mg/kg, route oral; settings: plasma; in short: as §6
[17] = target: Serine/threonine-protein kinase PLK1 (Homo sapiens, UniProt P53350); assay: Inhibition of PLK1 in human HEK293 cells after 1 hr by competition binding assay; type: cell-based; in short: as §7
[18] = target: Tyrosine-protein kinase ABL1 (Homo sapiens, UniProt P00519); assay: Inhibition of Abl1 in human HEK293 cells after 1 hr by competition binding assay; type: cell-based; in short: as §7
[19] = target: Dual specificity mitogen-activated protein kinase kinase 1 (Homo sapiens, UniProt Q02750); assay: Inhibition of MEK1 in human HEK293 cells after 1 hr by competition binding assay; type: cell-based; in short: as §7
Sequence of Dual specificity mitogen-activated protein kinase kinase 1 (Q02750 whole entry): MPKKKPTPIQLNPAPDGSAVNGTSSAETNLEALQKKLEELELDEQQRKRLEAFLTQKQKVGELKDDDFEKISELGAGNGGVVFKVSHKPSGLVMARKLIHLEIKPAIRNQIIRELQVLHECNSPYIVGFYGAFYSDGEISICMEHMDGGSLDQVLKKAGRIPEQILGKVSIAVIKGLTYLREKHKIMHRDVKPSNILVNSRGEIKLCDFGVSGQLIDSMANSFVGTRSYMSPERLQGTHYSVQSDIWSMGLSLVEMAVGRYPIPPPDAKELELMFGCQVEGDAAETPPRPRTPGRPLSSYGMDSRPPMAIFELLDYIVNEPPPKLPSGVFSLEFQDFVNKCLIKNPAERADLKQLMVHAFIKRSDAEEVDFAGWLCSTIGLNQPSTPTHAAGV

Sequence of Mitogen-activated protein kinase 1 (P28482 whole entry): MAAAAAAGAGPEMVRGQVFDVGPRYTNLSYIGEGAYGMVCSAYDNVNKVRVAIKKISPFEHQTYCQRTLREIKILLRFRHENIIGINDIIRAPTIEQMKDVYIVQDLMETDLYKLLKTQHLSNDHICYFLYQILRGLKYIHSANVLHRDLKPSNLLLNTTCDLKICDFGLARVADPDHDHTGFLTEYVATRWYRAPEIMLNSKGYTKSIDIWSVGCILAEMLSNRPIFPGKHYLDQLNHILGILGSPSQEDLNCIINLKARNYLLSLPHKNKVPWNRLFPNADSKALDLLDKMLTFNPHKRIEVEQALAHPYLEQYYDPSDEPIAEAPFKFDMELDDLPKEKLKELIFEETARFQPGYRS
Sequence of Cytochrome P450 2D6 (P10635 whole entry, canonical isoform): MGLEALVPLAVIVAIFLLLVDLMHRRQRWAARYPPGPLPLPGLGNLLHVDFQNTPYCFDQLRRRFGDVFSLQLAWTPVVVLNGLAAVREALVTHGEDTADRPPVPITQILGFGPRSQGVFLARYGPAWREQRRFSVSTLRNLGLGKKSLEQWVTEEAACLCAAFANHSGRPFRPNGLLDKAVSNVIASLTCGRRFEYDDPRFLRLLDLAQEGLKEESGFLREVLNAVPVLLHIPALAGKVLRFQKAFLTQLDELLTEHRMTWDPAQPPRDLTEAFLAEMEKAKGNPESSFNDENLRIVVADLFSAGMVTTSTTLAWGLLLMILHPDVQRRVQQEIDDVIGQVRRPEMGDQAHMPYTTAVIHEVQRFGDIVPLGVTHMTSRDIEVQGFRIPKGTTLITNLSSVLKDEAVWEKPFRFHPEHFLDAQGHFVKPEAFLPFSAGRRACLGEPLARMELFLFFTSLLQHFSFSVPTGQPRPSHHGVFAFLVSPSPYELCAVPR
Sequence of Phosphatidylinositol 4,5-bisphosphate 3-kinase catalytic subunit alpha isoform (P42336 whole entry, canonical isoform): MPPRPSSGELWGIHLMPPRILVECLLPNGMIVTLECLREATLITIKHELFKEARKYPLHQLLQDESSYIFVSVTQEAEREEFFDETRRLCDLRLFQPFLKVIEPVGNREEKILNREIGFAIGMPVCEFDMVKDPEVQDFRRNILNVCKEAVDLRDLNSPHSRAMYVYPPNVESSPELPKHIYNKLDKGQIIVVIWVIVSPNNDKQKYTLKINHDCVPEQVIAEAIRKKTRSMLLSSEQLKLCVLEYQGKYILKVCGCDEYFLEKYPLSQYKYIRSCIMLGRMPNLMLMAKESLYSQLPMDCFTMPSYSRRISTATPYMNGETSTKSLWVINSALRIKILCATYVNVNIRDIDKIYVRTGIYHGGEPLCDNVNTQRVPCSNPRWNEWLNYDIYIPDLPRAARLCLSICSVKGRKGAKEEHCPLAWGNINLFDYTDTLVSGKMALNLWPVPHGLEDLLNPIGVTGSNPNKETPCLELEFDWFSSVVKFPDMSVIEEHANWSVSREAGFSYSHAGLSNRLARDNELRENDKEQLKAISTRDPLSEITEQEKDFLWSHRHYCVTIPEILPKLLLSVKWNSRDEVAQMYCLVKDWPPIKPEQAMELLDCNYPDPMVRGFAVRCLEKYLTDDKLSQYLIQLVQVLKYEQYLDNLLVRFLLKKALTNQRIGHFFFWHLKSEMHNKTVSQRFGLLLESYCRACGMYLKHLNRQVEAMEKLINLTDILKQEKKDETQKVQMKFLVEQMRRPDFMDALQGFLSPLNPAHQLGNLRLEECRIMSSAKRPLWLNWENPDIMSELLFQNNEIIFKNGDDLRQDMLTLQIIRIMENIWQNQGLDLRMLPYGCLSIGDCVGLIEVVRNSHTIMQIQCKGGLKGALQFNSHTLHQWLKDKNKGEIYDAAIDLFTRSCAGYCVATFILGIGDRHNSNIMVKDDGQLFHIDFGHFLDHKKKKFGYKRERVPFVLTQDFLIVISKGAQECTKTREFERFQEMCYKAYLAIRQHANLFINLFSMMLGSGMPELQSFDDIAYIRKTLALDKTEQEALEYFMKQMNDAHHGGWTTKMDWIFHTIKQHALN
Sequence of Serine/threonine-protein kinase PLK1 (P53350 whole entry): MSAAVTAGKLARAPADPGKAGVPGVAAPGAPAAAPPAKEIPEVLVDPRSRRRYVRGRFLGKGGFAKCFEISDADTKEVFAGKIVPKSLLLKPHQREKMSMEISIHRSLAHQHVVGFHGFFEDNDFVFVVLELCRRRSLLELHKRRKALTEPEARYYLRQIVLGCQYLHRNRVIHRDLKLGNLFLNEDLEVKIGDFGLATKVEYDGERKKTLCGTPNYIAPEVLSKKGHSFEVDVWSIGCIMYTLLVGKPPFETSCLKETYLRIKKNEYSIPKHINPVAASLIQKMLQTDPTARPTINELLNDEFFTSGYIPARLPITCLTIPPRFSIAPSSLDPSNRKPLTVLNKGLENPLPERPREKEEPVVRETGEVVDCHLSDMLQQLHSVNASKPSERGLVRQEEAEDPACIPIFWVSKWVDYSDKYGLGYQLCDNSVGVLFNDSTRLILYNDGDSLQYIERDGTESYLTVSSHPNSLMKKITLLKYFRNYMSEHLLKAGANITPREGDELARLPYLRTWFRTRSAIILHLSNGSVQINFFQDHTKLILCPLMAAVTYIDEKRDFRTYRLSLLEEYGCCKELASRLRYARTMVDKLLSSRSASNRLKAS
Sequence of Tyrosine-protein kinase JAK1 (P23458 whole entry): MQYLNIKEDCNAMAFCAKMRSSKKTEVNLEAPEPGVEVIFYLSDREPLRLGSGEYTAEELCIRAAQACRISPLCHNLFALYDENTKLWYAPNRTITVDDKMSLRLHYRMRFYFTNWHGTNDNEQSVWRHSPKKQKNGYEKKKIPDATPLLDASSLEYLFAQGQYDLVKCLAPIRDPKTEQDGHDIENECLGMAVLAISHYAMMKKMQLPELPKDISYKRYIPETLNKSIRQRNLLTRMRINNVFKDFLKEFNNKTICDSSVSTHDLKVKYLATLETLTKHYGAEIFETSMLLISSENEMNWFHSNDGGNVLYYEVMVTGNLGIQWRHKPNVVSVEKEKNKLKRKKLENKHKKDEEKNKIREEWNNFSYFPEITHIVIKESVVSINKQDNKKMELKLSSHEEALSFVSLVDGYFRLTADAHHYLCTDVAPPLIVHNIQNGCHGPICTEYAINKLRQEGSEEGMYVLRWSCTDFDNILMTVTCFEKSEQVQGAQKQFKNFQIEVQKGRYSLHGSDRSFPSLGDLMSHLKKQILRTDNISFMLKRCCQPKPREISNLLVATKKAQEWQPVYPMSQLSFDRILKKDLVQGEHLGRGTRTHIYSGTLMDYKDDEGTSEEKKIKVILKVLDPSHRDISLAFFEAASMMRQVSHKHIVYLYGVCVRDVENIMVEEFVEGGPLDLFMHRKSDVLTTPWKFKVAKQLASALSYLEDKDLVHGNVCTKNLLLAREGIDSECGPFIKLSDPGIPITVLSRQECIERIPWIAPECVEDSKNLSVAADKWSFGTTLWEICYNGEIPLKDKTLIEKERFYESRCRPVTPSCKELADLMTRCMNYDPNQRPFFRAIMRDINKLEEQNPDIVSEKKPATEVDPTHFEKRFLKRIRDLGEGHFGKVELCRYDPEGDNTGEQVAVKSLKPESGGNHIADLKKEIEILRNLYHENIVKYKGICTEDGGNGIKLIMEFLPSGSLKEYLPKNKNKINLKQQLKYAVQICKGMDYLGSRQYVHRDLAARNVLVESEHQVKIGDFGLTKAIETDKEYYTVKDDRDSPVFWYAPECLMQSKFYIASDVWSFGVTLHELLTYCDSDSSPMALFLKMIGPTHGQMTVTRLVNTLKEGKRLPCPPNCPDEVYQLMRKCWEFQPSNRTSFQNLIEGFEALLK

- IC50 (Cytochrome P450 2D6): > 10000 nM
- CLH [2]: < 23 µL/min/mg
- Tmax [3]: 2 h
- half-life [4]: > 1 h
- CLH (Liver): < 23 µL/min/mg
- bioavailability [6]: 100%
- Cmax [7]: 5.2 µM
- Vd [10]: 1.6 L/kg
- Kd [11]: > 10000 nM
- Kd [12]: > 10000 nM
- Kd [13]: 513 nM
- Kd [14]: > 10000 nM
- AUC(0-inf) [15]: 74.4 µM·h
- AUC(0-inf) [16]: 394 µM·h
- Kd [17]: > 10000 nM
- Kd [18]: 3 nM
- Kd [19]: 7100 nM
SMILES: COc1cc2ncnc(Oc3cccc(NC(=O)Nc4cc(C(C)(C)C(F)(F)F)on4)c3)c2cc1OC [CEP-32496]
- EC50 (COLO 205): 36 nM
- inhibition in vivo at 30 mg/kg (Mus musculus [1]): 75%
- Activity (Mus musculus [5]): Non-toxic
- IC50 (A-375): 78 nM
- Activity (Mus musculus [8]): Non-toxic
- inhibition in vivo at 55 mg/kg (Mus musculus [9]): 75%
- EC50 (Hs-578T): 2740 nM
- EC50 (HT-144): 228 nM
- EC50 (HCT-116): 669 nM
